Source: PubChem
procasp3 activ = activators of human procaspase-3 | activation, % at 8.5 µM | P42574 | hit rate 0.11% among 330,000 | recombinant procaspase-3 D3A, Ac-DEVD-pNA absorbance 405 nm;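 active = activation above the mean of all tested compounds plus 3 SD, cut at about 21% in these data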;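 also: 0% = DMSO alone and 100% = DMSO wells spiked with extra 5 µM PC-3 D3A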
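System: Procaspase-3 D3A mutant. Medium: Zinc-free 300 mM NaCl, 50 mM HEPES, 0.01% Triton X-100. Schedule: 1 h preincubation plus 2 h reaction at 25 °C. Measured by: 405 nm absorbance of p-nitroaniline, reads at 0 and 120 min. Read-out: percent activation relative to control range.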
IDE inh = inhibitors of human insulin-degrading enzyme in cells; P14735; HEK cells, FAbetaB cleavage, fluorescence polarization; inhibition, % at 5.59 µM; hit rate 0.41% among 320,000;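 active = percent inhibition above the average of all tested compounds plus 3 SD, set per screening campaign, cut at about 16% in these data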;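 also: IDE supplied by intact live HEK cells; FP after avidin binding of uncleaved biotin substrate so inhibition keeps polarization high; 0% = DMSO wells and 100% = 60 µM reference IDE inhibitor Ii1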
UBC13 inh = human UBC13 polyubiquitination inhibition; UBC13 polyubiquitin chain formation, TR-FRET; inhibition, % at 20 µM; hit rate 0.47% among 330,000; AID 485273; in the data active = inhibition above about 45%, passing the limit was not always enough; inconclusive = no clear call, values can overlap the other calls
Target sequence (P61088 whole entry, looked up): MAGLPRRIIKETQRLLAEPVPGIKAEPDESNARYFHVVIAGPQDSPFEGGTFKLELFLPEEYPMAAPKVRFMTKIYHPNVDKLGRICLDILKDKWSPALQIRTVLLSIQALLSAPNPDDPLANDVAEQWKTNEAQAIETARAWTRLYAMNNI
PHOSPHO1 inh = blocks human PHOSPHO1 phosphatase activity; recombinant PHOSPHO1, absorbance phosphatase assay; inhibition, % at 13.3 µM; hit rate 1.1% among 290,000; in the data active = inhibition above about 60%
procasp7 counter = activates human procaspase-7, counter-screen for procaspase-3 activators. P55210. recombinant procaspase-7, Ac-DEVD-pNA absorbance 405 nm; D23A/D198A/D206A triple mutant, cannot self-cleave; scale: DMSO 0, 5 µM enzyme 100. activation, % at 8.5 µM. hit rate 0.093% among 330,000. AID 463210;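 active = percent activation above the screen-wide mean plus 3 SD, cut at about 25% in these data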
Target sequence (P55210 whole entry D23A/D198A/D206A): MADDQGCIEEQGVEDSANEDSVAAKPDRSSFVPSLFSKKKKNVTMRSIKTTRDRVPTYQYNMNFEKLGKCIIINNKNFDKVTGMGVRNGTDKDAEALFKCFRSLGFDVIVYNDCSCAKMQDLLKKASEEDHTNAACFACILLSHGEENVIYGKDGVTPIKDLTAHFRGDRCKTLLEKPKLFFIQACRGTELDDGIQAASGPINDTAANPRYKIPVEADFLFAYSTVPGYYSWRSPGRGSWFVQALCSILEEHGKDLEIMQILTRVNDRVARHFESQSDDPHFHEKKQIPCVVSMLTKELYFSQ
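Assay system: Uncleavable procaspase-7 mutant enzyme | Input: 2 µM procaspase-7 mutant as dispensed | Timing: 1 h compound preincubation, 2 h substrate cleavage, 25 °C | Repeats: One well per compound | Control set: DMSO wells as 0%, DMSO with 5 µM added PC-7 as 100% | Technique: Epi-absorbance of released pNA at 405 nm, two timepoints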
IDE cell activ = activators of human insulin-degrading enzyme in cells; HEK cells, FAbeta-B cleavage, fluorescence polarization; 0% vehicle, 100% cell-free pure enzyme wells; activation, % at 5.96 µM; hit rate 0.073% among 340,000; AID 493087;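 active = activation above the mean of all tested compounds plus 3 SD, set per screening campaign, cut at about 17% in these data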
The depositor's hits bear a star; ? = inconclusive; · = no result shown. This is a sample that favours compounds with a hit; in the whole collection about 1.9% have one here.

SMILES	procasp3 activ	IDE inh	UBC13 inh	PHOSPHO1 inh	procasp7 counter	IDE cell activ
COc1ccc(Cn2nnnc2C(c2cc3ccc(OC)cc3[nH]c2=O)N2CCCCCC2)cc1 (stereo unspecified)	-11.8	6.4	7.2	85.6*	-37.0	-13.8
Cc1ccccc1NC(=O)c1sc2nc3c(c(-c4ccco4)c2c1N)CCC3	-7.2	2.8	1.8	75.7*	-10.9	-4.7
CSc1cccc(N2C(=O)C3CCCN3C2=S)c1 (stereo unspecified)	-7.1	0.3	6.5	19.5	-4.4	1.0
O=C(NCc1ccccc1)C(c1ccc(O)cc1)N(C(=O)c1cnccn1)c1ccccc1 (stereo unspecified)	-0.9	-3.6	5.8	22.8	10.0	0.2
CCn1c(-c2cc(-c3ccc(C)cc3)nc3ccccc23)n[nH]c1=S	-11.2	10.3	-9.2	-67.6	-17.8	-1.1
CCOc1cc(N2CCOCC2)c(OCC)cc1NC(=O)c1ccc(OC)c(S(=O)(=O)N2CCOCC2)c1	4.8	-0.8	0.7	·	6.8	5.5
CCOc1ccc(N=C2NC(=O)S/C2=C\c2ccc(Cl)cc2)cc1	-12.0	3.1	-8.3	20.6	-2.3	3.4
Cc1cccc(Nc2nc(NCc3ccco3)c3ccccc3n2)c1	-9.0	-3.2	·	15.0	-3.8	-1.4
Clc1ccc(-c2cn3c(n2)SCC3)cc1	1.2	1.5	0.8	-5.3	2.7	-3.9
O=C(O)c1ccccc1N=Nc1ccc(O)cc1	-8.3	-13.6	-38.4	·	-1.3	19.8*
COc1cc(OC)c(C(=O)OCC(=O)Nc2ccc(S(=O)(=O)N3CCOCC3)cc2)cc1OC	-2.1	-1.2	-1.7	·	3.6	-3.7
COc1cc(NC(=O)CN2C(=O)c3ccccc3S2(=O)=O)cc(OC)c1	-2.4	-6.5	-1.5	·	-4.3	5.1
COc1ccc2cc(C(c3nnnn3C3CCCC3)N3CCc4ccccc4C3)c(=O)[nH]c2c1 (stereo unspecified)	-9.5	6.8	-3.7	97.8*	-19.2	3.5
CNC(=O)NC(=O)CSc1nc2sccc2c(=O)n1-c1ccccc1	5.7	2.7	0.7	39.1	4.3	6.8
O=C(Cc1cccc(C(F)(F)F)c1)Nc1cc(S(=O)(=O)N2CCOCC2)ccc1N1CCCC1	8.0	-1.3	6.8	·	7.6	4.8
Cn1cnnc1SCC(=O)c1cc2ccccc2o1	-2.1	-1.8	-9.3	-5.9	5.1	-1.8
Oc1ccc(-c2cn3c(n2)SCC3)cc1	-2.8	0.0	-2.6	97.9*	-3.2	5.1
COc1ccc2noc3c2c1C(=O)c1ccccc1-3	-0.2	-21.0	-244.8	·	-1.8	38.3*
C[C@@H]1C(c2ccccc2)=NN(c2ccccc2)[C@H]1C(=O)N1CCOC1=O	-4.0	·	·	·	3.5	3.7
Cn1c(CO)cnc1SCc1c(Cl)cccc1Cl	0.1	-3.8	5.4	74.0*	1.9	-0.9
Cc1ccsc1C1C=C(c2cccc(Br)c2)Nc2ncnn21 (stereo unspecified)	-3.6	25.3*	9.4	61.5*	9.3	-34.0
CC(C)(C)c1ccc(C(=O)NCC(=O)OCC(=O)Nc2nc(-c3ccc(F)cc3)cs2)cc1	-9.1	3.0	-23.3	61.6*	-5.2	-0.1
COc1ccc(S(N)(=O)=O)cc1C(=O)NCCCN1CCN(c2ccc(C)cc2)CC1	-0.4	5.3	1.1	-3.7	0.7	-3.3
COc1ccc(OC)c(NC(=O)C(C)OC(=O)c2cc3ccccc3[nH]2)c1 (stereo unspecified)	·	·	·	·	·	2.8
N=c1oc2ccc3ccccc3c2cc1-c1nc(-c2ccccc2)cs1	-16.4	1.5	·	-7.1	-21.1	0.7
SMILES	procasp3 activ	IDE inh	UBC13 inh	PHOSPHO1 inh	procasp7 counter	IDE cell activ
COc1ccccc1-c1c(C(F)(F)F)oc2cc(OC(=O)c3ccc([N+](=O)[O-])cc3)ccc2c1=O	1.3	17.1*	-2.3	-1.0	2.3	-12.9
CCc1ccc2[nH]c(=O)c(C(c3nnnn3CCOC)N3CCN(c4ccccc4)CC3)cc2c1 (stereo unspecified)	-3.4	-2.5	-7.9	85.6*	11.9	1.7
C=CCn1c(=O)/c(=C2/SC(C)=C(C)N2CC)s/c1=C1/C(=O)N(CC)C(=S)N1c1ccccc1	-0.9	-0.6	-87.6	100.3*	-12.0	5.7
Cc1ccc(C(=O)N2CCCN(c3nc4cc5c(cc4cc3C#N)OCO5)CC2)cc1	-8.8	8.3	-25.5	23.7	-18.0	4.8
Cc1ccsc1/C=C/c1ccc2ccccc2n1	-4.6	9.7	0.7	27.4	-10.9	6.5
CCCCNC(=O)c1onc(CS(=O)(=O)c2ccccn2)c1C(=O)NCCCC	10.0	7.7	5.2	·	5.5	-0.7
C/C(=N\Nc1cccc(C(F)(F)F)c1)c1ccc(O)cc1	-4.7	-6.4	-9.3	27.5	-8.0	1.4
NC(=S)N=Nc1c(O)[nH]c2ccc(F)cc12	1.8	-6.7	50.3*	0.6	7.3	0.8
c1ccc2c(c1)nnn2Cc1nnc2sc(-c3ccncc3)nn12	-10.6	-3.1	12.8	79.1*	-3.6	-0.7
Cc1ccc(C(=O)OC(C)C(=O)NC(C)CCc2ccccc2)o1 (stereo unspecified)	5.8	-0.3	1.9	·	5.1	4.6
O=c1[nH]c(SCc2ccccc2)nc2[nH]ncc12	-3.7	6.0	-0.9	63.7*	0.7	0.8
Cc1nnc(SCC(=O)Nc2sc3c(c2C#N)CCCCC3)n1N	-4.9	5.7	-2.6	61.3*	3.8	4.6
Cc1ccc(NC(=S)NNC(=O)c2c(Cl)c(C)nn2C)cc1	-4.8	-0.6	3.1	67.7*	4.0	-4.4
S=C(Nc1ccc(N2CCOCC2)cc1)Nc1ccc2nc(-c3ccco3)c(-c3ccco3)nc2c1	-22.0	13.9	31.8	92.4*	-16.0	0.2
Cc1ccc(NC(=S)NNC(=O)c2c([N+](=O)[O-])c(C)nn2C)cc1	-7.2	0.1	-8.7	76.1*	10.8	-1.6
CC/C(=C\C(=O)c1cccnc1)Nc1ccc(C)c(C)c1	-12.4	5.6	2.0	96.2*	-2.4	-1.2
CCN(c1ccccc1)S(=O)(=O)c1ccc(N2CCN(c3ccc(O)cc3)CC2)nc1	-16.7	0.7	-13.1	·	-13.8	-6.1
COc1ccc2c(CCNC(=O)Nc3ccccc3)c[nH]c2c1	-3.3	1.7	41.6	62.8*	6.2	5.8
CCOc1ccc(Nc2ncnc3c2nnn3Cc2ccccc2)cc1	-12.6	2.7	0.8	60.0*	-6.5	-3.3
COc1cccc(N/C=C/c2onc(C)c2[N+](=O)[O-])c1	5.7	3.6	-40.6	-21.6	-3.8	-1.6
CCOC(=O)c1sc(NC(=O)Cc2ccc(C)cc2)nc1C	6.1	2.9	7.1	61.8*	3.3	1.4
Cc1cccc(NS(=O)(=O)c2ccc(C(=O)N3CCCCCC3)cc2)c1C	5.4	-10.7	0.6	·	2.5	-0.6
